According to ChEMBL document CHEMBL3286116, “Synthesis, biological evaluation and structure-activity correlation study of a series of imidazol-based compounds as Candida albicans inhibitors” (Eur J Med Chem, 2014):
In brackets after ≈: the same amount, converted by molar mass.

Legend:
Candida albicans [1] = assay: Antifungal activity against Candida albicans ATCC 90028 after 48 hrs by CLSI broth microdilution method; format: functional; conditions: ATCC 90028, 48 h
How it was run: (§1)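 Yeast CLSI broth microdilution (M27-A3). Compounds dissolved in DMSO at 100× the top test concentration, then diluted as serial two-fold dilutions in RPMI 1640 to final 0.125–64. Inoculum was 1.0–1.5 × 10^3 cells mL−1, incubated at 35 °C and read for growth at 48 h. MIC is the lowest concentration giving ≥50% growth inhibition versus growth control. Reported as the median of five replicates and as the geometric mean.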

Candida albicans [2] = assay: Antifungal activity against Candida albicans ATCC 20891 after 48 hrs by CLSI broth microdilution method; format: functional; conditions: ATCC 20891, 48 h; how it was run: as §1
Candida albicans [3] = assay: Antifungal activity against Candida albicans PMC 1011 after 48 hrs by CLSI broth microdilution method; format: functional; conditions: PMC 1011, 48 h; how it was run: as §1
Pichia kudriavzevii [4] = assay: Antifungal activity against Candida krusei DSM 6128 after 48 hrs by CLSI broth microdilution method; format: functional; conditions: DSM 6128, 48 h; how it was run: as §1
Pichia kudriavzevii [5] = assay: Antifungal activity against Candida krusei PMC 0613 after 48 hrs by CLSI broth microdilution method; format: functional; conditions: PMC 0613, 48 h; how it was run: as §1
Candida tropicalis [6] = assay: Antifungal activity against Candida tropicalis PMC 0910 after 48 hrs by CLSI broth microdilution method; format: functional; conditions: PMC 0910, 48 h; how it was run: as §1
Candida tropicalis [7] = assay: Antifungal activity against Candida tropicalis DSM 11953 after 48 hrs by CLSI broth microdilution method; format: functional; conditions: DSM 11953, 48 h; how it was run: as §1
Candida parapsilosis [8] = assay: Antifungal activity against Candida parapsilosis DSM 11224 after 48 hrs by CLSI broth microdilution method; format: functional; conditions: Lodderomyces parapsilosis, DSM 11224, 48 h; how it was run: as §1
Candida parapsilosis [9] = assay: Antifungal activity against Candida parapsilosis ATCC 22019 after 48 hrs by CLSI broth microdilution method; format: functional; conditions: Lodderomyces parapsilosis, ATCC 22019, 48 h; how it was run: as §1
Nakaseomyces glabratus [10] = assay: Antifungal activity against Candida glabrata PMC 0805 after 48 hrs by CLSI broth microdilution method; format: functional; conditions: PMC 0805, 48 h; how it was run: as §1
Nakaseomyces glabratus [11] = assay: Antifungal activity against Candida glabrata PMC 0807 after 48 hrs by CLSI broth microdilution method; format: functional; conditions: PMC 0807, 48 h; how it was run: as §1
Cryptococcus neoformans [12] = assay: Antifungal activity against Cryptococcus neoformans PMC 2123 after 72 hrs by CLSI broth microdilution method; format: functional; conditions: PMC 2123, 72 h
How it was run: (§2)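 Cryptococcus neoformans tested by CLSI broth microdilution in RPMI 1640, with serial two-fold dilutions from DMSO stocks at 100× the top concentration, final 0.125–64. Inoculum was 1.0–1.5 × 10^3 cells mL−1 at 35 °C, with growth read at 72 h. MIC is the lowest concentration with ≥50% growth inhibition versus control. Median of five replicates, plus geometric mean.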

Cryptococcus neoformans [13] = assay: Antifungal activity against Cryptococcus neoformans PMC 2136 after 72 hrs by CLSI broth microdilution method; format: functional; conditions: PMC 2136, 72 h; how it was run: as §2
Cryptococcus neoformans [14] = assay: Antifungal activity against Cryptococcus neoformans PMC 2115 after 72 hrs by CLSI broth microdilution method; format: functional; conditions: PMC 2115, 72 h; how it was run: as §2
Cryptococcus neoformans [15] = assay: Antifungal activity against Cryptococcus neoformans PMC 2103 after 72 hrs by CLSI broth microdilution method; format: functional; conditions: PMC 2103, 72 h; how it was run: as §2
Cryptococcus neoformans [16] = assay: Antifungal activity against Cryptococcus neoformans PMC 2107 after 72 hrs by CLSI broth microdilution method; format: functional; conditions: PMC 2107, 72 h; how it was run: as §2
Cryptococcus neoformans [17] = assay: Antifungal activity against Cryptococcus neoformans PMC 2102 after 72 hrs by CLSI broth microdilution method; format: functional; conditions: PMC 2102, 72 h; how it was run: as §2
Cryptococcus neoformans [18] = assay: Antifungal activity against Cryptococcus neoformans DSM 11959 after 72 hrs by CLSI broth microdilution method; format: functional; conditions: DSM 11959, 72 h; how it was run: as §2
Cryptococcus neoformans [19] = assay: Antifungal activity against Cryptococcus neoformans PMC 2111 after 72 hrs by CLSI broth microdilution method; format: functional; conditions: PMC 2111, 72 h; how it was run: as §2
[20] = system: Trichophyton mentagrophytes; assay: Antifungal activity against Trichophyton mentagrophytes DSM 4870 after 72 hrs by CLSI broth microdilution method; format: functional; conditions: DSM 4870, 72 h
How it was run: (§3)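 Dermatophytes tested by CLSI broth microdilution for filamentous fungi (M38-A2). Serial two-fold dilutions of DMSO-dissolved compound in RPMI 1640, final 0.125–64. Inoculum was 0.4–5 × 10^4 CFU mL−1, incubated at 35 °C and read at 72 h. MIC80 is the lowest concentration giving ≥80% growth inhibition versus growth control. Median of five replicates, plus geometric mean.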

[21] = system: Trichophyton mentagrophytes; assay: Antifungal activity against Trichophyton mentagrophytes PMC 6515 after 72 hrs by CLSI broth microdilution method; format: functional; conditions: PMC 6515, 72 h; how it was run: as §3
[22] = system: Trichophyton mentagrophytes; assay: Antifungal activity against Trichophyton mentagrophytes PMC 6531 after 72 hrs by CLSI broth microdilution method; format: functional; conditions: PMC 6531, 72 h; how it was run: as §3
[23] = system: Trichophyton mentagrophytes; assay: Antifungal activity against Trichophyton mentagrophytes PMC 6509 after 72 hrs by CLSI broth microdilution method; format: functional; conditions: PMC 6509, 72 h; how it was run: as §3
[24] = system: Trichophyton mentagrophytes; assay: Antifungal activity against Trichophyton mentagrophytes PMC 6503 after 72 hrs by CLSI broth microdilution method; format: functional; conditions: PMC 6503, 72 h; how it was run: as §3
[25] = system: Trichophyton mentagrophytes; assay: Antifungal activity against Trichophyton mentagrophytes PMC 6552 after 72 hrs by CLSI broth microdilution method; format: functional; conditions: PMC 6552, 72 h; how it was run: as §3
Nannizzia gypsea [26] = assay: Antifungal activity against Microsporum gypseum PMC 7303 after 72 hrs by CLSI broth microdilution method; format: functional; conditions: PMC 7303, 72 h; how it was run: as §3
Nannizzia gypsea [27] = assay: Antifungal activity against Microsporum gypseum PMC 7331 after 72 hrs by CLSI broth microdilution method; format: functional; conditions: PMC 7331, 72 h; how it was run: as §3
Nannizzia gypsea [28] = assay: Antifungal activity against Microsporum gypseum DSM 3824 after 72 hrs by CLSI broth microdilution method; format: functional; conditions: DSM 3824, 72 h; how it was run: as §3
Candida albicans [29] = assay: Antifungal activity against Candida albicans PMC 1040R after 48 hrs by CLSI broth microdilution method; format: functional; how it was run: as §1
Candida albicans [30] = assay: Antifungal activity against Candida albicans PMC 1041R after 48 hrs by CLSI broth microdilution method; format: functional; how it was run: as §1
Nakaseomyces glabratus [31] = assay: Antifungal activity against Candida glabrata PMC 0850R after 48 hrs by CLSI broth microdilution method; format: functional; how it was run: as §1
Nakaseomyces glabratus [32] = assay: Antifungal activity against Candida glabrata PMC 0851R after 48 hrs by CLSI broth microdilution method; format: functional; how it was run: as §1
Nakaseomyces glabratus [33] = assay: Antifungal activity against Candida glabrata PMC 0852R after 48 hrs by CLSI broth microdilution method; format: functional; how it was run: as §1
Nakaseomyces glabratus [34] = assay: Antifungal activity against Candida glabrata PMC 0853R after 48 hrs by CLSI broth microdilution method; format: functional; how it was run: as §1
Candida albicans [35] = assay: Antifungal activity against Candida albicans PMC 1042R after 48 hrs by CLSI broth microdilution method; format: functional; how it was run: as §1
[36] = Cytotoxicity against human A549 cells after 48 hrs by MTT assay; format: cell-based
How it was run: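 A549 cells (ATCC CCL-185) seeded at 2 × 10^4/well in phenol-red-free RPMI 1640 with 10% FBS, L-glutamine, penicillin and streptomycin, at 37 °C and 5% CO2. Exposed 48 h to DMSO-dissolved compounds (final 16–256; at least five concentrations, triplicate). MTT added for 3–4 h, crystals solubilized, OD read at 570 nm. CC50 taken versus the DMSO control. Mean ± SD of two independent experiments.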

Candida albicans [37] = assay: Antifungal activity against Candida albicans ATCC 24433 after 48 hrs by CLSI broth microdilution method; format: functional; conditions: ATCC 24433, 48 h; how it was run: as §1
Candida albicans [38] = assay: Antifungal activity against Candida albicans ATCC 3153 after 48 hrs by CLSI broth microdilution method; format: functional; conditions: ATCC 3153, 48 h; how it was run: as §1
Candida albicans [39] = assay: Antifungal activity against Candida albicans ATCC 10231 after 48 hrs by CLSI broth microdilution method; format: functional; conditions: ATCC 10231, 48 h; how it was run: as §1
Candida albicans [40] = assay: Antifungal activity against Candida albicans ATCC 76615 after 48 hrs by CLSI broth microdilution method; format: functional; conditions: ATCC 76615, 48 h; how it was run: as §1
Candida albicans [41] = assay: Antifungal activity against Candida albicans ATCC 10261 after 48 hrs by CLSI broth microdilution method; format: functional; conditions: ATCC 10261, 48 h; how it was run: as §1

MIC50 (Candida albicans [1]): 0.25 µg/mL (≈ 0.481 µM)
MIC50 (Candida albicans [2]): 0.125 µg/mL (≈ 0.24 µM)
MIC50 (Candida albicans [3]): 0.25 µg/mL (≈ 0.481 µM)
MIC50 (Pichia kudriavzevii [4]): 1 µg/mL (≈ 1.92 µM)
MIC50 (Pichia kudriavzevii [5]): 0.125 µg/mL (≈ 0.24 µM)
MIC50 (Candida tropicalis [6]): 2 µg/mL (≈ 3.85 µM)
MIC50 (Candida tropicalis [7]): 0.5 µg/mL (≈ 0.962 µM)
MIC50 (Candida parapsilosis [8]): 0.125 µg/mL (≈ 0.24 µM)
MIC50 (Candida parapsilosis [9]): 0.25 µg/mL (≈ 0.481 µM)
MIC50 (Nakaseomyces glabratus [10]): 0.125 µg/mL (≈ 0.24 µM)
MIC50 (Nakaseomyces glabratus [11]): 1 µg/mL (≈ 1.92 µM)
MIC50 (Cryptococcus neoformans [12]): 0.5 µg/mL (≈ 0.962 µM)
MIC50 (Cryptococcus neoformans [13]): 0.125 µg/mL (≈ 0.24 µM)
MIC50 (Cryptococcus neoformans [14]): 0.25 µg/mL (≈ 0.481 µM)
MIC50 (Cryptococcus neoformans [15]): 0.25 µg/mL (≈ 0.481 µM)
MIC50 (Cryptococcus neoformans [16]): 0.25 µg/mL (≈ 0.481 µM)
MIC50 (Cryptococcus neoformans [17]): 0.25 µg/mL (≈ 0.481 µM)
MIC50 (Cryptococcus neoformans [18]): 0.25 µg/mL (≈ 0.481 µM)
MIC50 (Cryptococcus neoformans [19]): 0.5 µg/mL (≈ 0.962 µM)
MIC80 [20]: 8 µg/mL (≈ 15.4 µM)
MIC80 [21]: 8 µg/mL (≈ 15.4 µM)
MIC80 [22]: 8 µg/mL (≈ 15.4 µM)
MIC80 [23]: 8 µg/mL (≈ 15.4 µM)
MIC80 [24]: 8 µg/mL (≈ 15.4 µM)
MIC80 [25]: 8 µg/mL (≈ 15.4 µM)
MIC80 (Nannizzia gypsea [26]): 4 µg/mL (≈ 7.69 µM)
MIC80 (Nannizzia gypsea [27]): 8 µg/mL (≈ 15.4 µM)
MIC80 (Nannizzia gypsea [28]): 4 µg/mL (≈ 7.69 µM)
MIC50 (Candida albicans [29]): 64 µg/mL (≈ 123 µM)
MIC50 (Candida albicans [30]): 1 µg/mL (≈ 1.92 µM)
MIC50 (Nakaseomyces glabratus [31]): 1 µg/mL (≈ 1.92 µM)
MIC50 (Nakaseomyces glabratus [32]): 64 µg/mL (≈ 123 µM)
MIC50 (Nakaseomyces glabratus [33]): 4 µg/mL (≈ 7.69 µM)
MIC50 (Nakaseomyces glabratus [34]): 4 µg/mL (≈ 7.69 µM)
MIC50 (Candida albicans [35]): 2 µg/mL (≈ 3.85 µM)
MIC50 (Candida albicans [37]): 4 µg/mL (≈ 7.69 µM)
MIC50 (Candida albicans [38]): 8 µg/mL (≈ 15.4 µM)
MIC50 (Candida albicans [39]): 4 µg/mL (≈ 7.69 µM)
MIC50 (Candida albicans [40]): 8 µg/mL (≈ 15.4 µM)
MIC50 (Candida albicans [41]): 1 µg/mL (≈ 1.92 µM)
Structure (SMILES): O=C(Nc1ccc(N2CCN(c3ccc(Cl)cc3)CC2)cc1)OC(Cn1ccnc1)c1ccc(F)cc1 (stereo unspecified)
CC50 at 48 h [36]: 172 µg/mL (≈ 330 µM)
